In ChEMBL document CHEMBL5260822, “Structure-based design and synthesis of 2,4-diaminopyrimidines as EGFR L858R/T790M selective inhibitors for NSCLC” (Eur J Med Chem, 2017):
Calls of active or inactive are those of the source. The calls are words filed in the database; no cut-off is given here.

Experiments:
[1] = target: Tyrosine-protein kinase JAK2 (Homo sapiens) (UniProt O60674); assay: Inhibition of JAK2 (unknown origin) at 1000 nM by DiscoverX KINOMEscan assay relative to control; values are per cent of control
[2] = Clearance in Sprague-Dawley rat at 1 mg/kg, iv and measured after 24 hrs by LC-MS/MS analysis; assay type: ADME, organism-based; conditions: in vivo
[3] = target: Receptor tyrosine-protein kinase erbB-4 (Homo sapiens) (UniProt Q15303); assay: Inhibition of ERBB4 (unknown origin) at 1000 nM by DiscoverX KINOMEscan assay relative to control; values are per cent of control
[4] = system: Epidermal growth factor receptor (Homo sapiens), P00533 [L858R,T790M]; assay: Inhibition of EGFR phosphorylation in EGF-stimulated human NCI-H1975 cells harboring EGFR L858R/T790M double mutant at 0.1 to 100 nM and measured after 2 hrs by Western blot analysis; assay type: cell-based; conditions: dose 0.1-100 nM
Summary of the method: (§1)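 Cells treated with compound for 2 h, then stimulated with EGF for 15 min and lysed. Lysates cleared at 12,000 × g (10 min, 4 °C), protein measured by Bradford assay, and equal amounts run on 8% SDS-PAGE and blotted to nitrocellulose. Probed for p-EGFR (Y1068), EGFR, p-ERK (T202/Y204), ERK, with tubulin or GAPDH as loading controls.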

[5] = target: Insulin-like growth factor 1 receptor (Homo sapiens) (UniProt P08069); assay: Inhibition of IGF1R (unknown origin) at 1000 nM by DiscoverX KINOMEscan assay relative to control; values are per cent of control
[6] = target: Epidermal growth factor receptor (Homo sapiens, UniProt P00533, L858R/T790M); assay: Inhibition of EGFR L858R/T790M mutant (unknown origin) expressed in baculovirus expression system by ELISA
[7] = target: MAP kinase-interacting serine/threonine-protein kinase 2 (Homo sapiens) (UniProt Q9HBH9); assay: Inhibition of MKNK2 (unknown origin) at 1000 nM by DiscoverX KINOMEscan assay relative to control; values are per cent of control
[8] = AUC (0 to infinity) in Sprague-Dawley rat at 10 mg/kg, po and measured after 24 hrs by LC-MS/MS analysis; assay type: ADME, organism-based; parameters: dose 10 mg/kg, time 24 hrs, route po; conditions: in vivo
Summary of the method: (§2)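 Male Sprague–Dawley rats (190–220 g) dosed by oral gavage at 10 mg/kg in 5% DMSO / 95% HP-β-CD aqueous solution (20%); iv reference arm at 1 mg/kg. Blood sampled at 0.25, 0.5, 1, 2, 4, 6, 8 and 24 h, centrifuged (8000 × g, 6 min), and plasma quantified by LC–MS/MS.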

NCI-H1975 [9] = assay: Antitumor activity against human NCI-H1975 cells harboring EGFR L858R/T790M mutant xenografted in BALB/c nude mouse assessed as tumor cell proliferation at 15 to 30 mg/kg, po for 18 days by Ki-67 staining based immunohistochemical analysis; assay type: functional, organism-based; conditions: dose 15-30 mg/kg, time 18.0 day
Summary of the method: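 H1975 xenograft tumors from nude mice (n = 6/group, daily dosing 18 days) were harvested, fixed in 10% formalin, paraffin-embedded and cut into 5 µm sections. Sections deparaffinized and incubated with primary anti-Ki-67 antibody at room temperature; immunoreactivity visualized with DAB.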

[10] = target: ALK tyrosine kinase receptor (Homo sapiens) (UniProt Q9UM73); assay: Inhibition of ALK (unknown origin) at 1000 nM by DiscoverX KINOMEscan assay relative to control; values are per cent of control
[11] = target: T1, Epidermal growth factor receptor (Homo sapiens, UniProt P00533); assay: Inhibition of EGFR phosphorylation in EGF-stimulated human A-431 cells harboring wild type EGFR at 100 nM and measured after 2 hrs by Western blot analysis; assay type: cell-based
Summary of the method: as §1

[12] = system: Epidermal growth factor receptor (Homo sapiens), P00533 [L858R,T790M]; conditions: NCI-H1975, dose 10.0 nM, time 2.0 hrs
[13] = target: Insulin receptor (Homo sapiens) (UniProt P06213); assay: Inhibition of INSR (unknown origin) at 1000 nM by DiscoverX KINOMEscan assay relative to control; values are per cent of control
[14] = AUC (0 to infinity) in Sprague-Dawley rat at 1 mg/kg, iv and measured after 24 hrs by LC-MS/MS analysis; assay type: ADME, organism-based; parameters: time 24 hrs, dose 1 mg/kg, route iv; conditions: in vivo
[15] = Cmax in Sprague-Dawley rat at 10 mg/kg, po and measured after 24 hrs by LC-MS/MS analysis; assay type: ADME, organism-based; parameters: dose 10 mg/kg, time 24 hrs, route po; conditions: in vivo
Summary of the method: as §2

NCI-H1975 [16] = assay: Antitumor activity against human NCI-H1975 cells harboring EGFR L858R/T790M mutant xenografted in BALB/c nude mouse assessed as tumor growth inhibition at 15 mg/kg, po for 18 days; assay type: functional; conditions: NCI-H1975, 432 h, time 18 day, read-out: TGI
Summary of the method: (§3)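 H1975 cells (1 × 10^6 in 0.1 mL PBS) injected subcutaneously into the right flank of female nude mice. At mean tumor volume of about 100 mm3 (roughly 18 days), mice randomized, n = 6 per group, and dosed once daily for 18 days against a vehicle group. Tumor volume (0.5 × L × W²) measured every 2–3 days; tumors weighed at sacrifice. Data given as mean ± SEM.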

[17] = Volume of distribution at steady state in Sprague-Dawley rat at 1 mg/kg, iv and measured after 24 hrs by LC-MS/MS analysis; assay type: ADME, organism-based; conditions: in vivo, read-out: Vdss
[18] = Toxicity in BALB/c nude mouse xenografted with human NCI-H1975 cells harboring EGFR L858R/T790M mutant assessed as morphological changes in heart at 15 to 30 mg/kg, po for 18 days by hematoxylin and eosin staining based microscopic analysis; assay type: organism-based; conditions: in vivo, 432 h, dose 15-30 mg/kg, time 18 day
Summary of the method: (§4)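 H1975 subcutaneous xenografts were grown in female BALB/cA nu/nu mice (n = 6 per group), dosed at 15 or 30 mg/kg/day for 18 days or with vehicle. At the end the mice were sacrificed. Heart, kidney and liver were harvested, processed and stained with hematoxylin and eosin for routine histological examination.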

[19] = Toxicity in BALB/c nude mouse xenografted with human NCI-H1975 cells harboring EGFR L858R/T790M mutant assessed as morphological changes in liver at 15 to 30 mg/kg, po for 18 days by hematoxylin and eosin staining based microscopic analysis; assay type: organism-based; conditions: in vivo, 432 h, dose 15-30 mg/kg, time 18 day
Summary of the method: as §4

NCI-H1975 [20] = assay: Antitumor activity against human NCI-H1975 cells harboring EGFR L858R/T790M mutant xenografted in BALB/c nude mouse assessed as tumor growth inhibition at 30 mg/kg, po for 18 days; assay type: functional; conditions: NCI-H1975, 432 h, time 18 day, read-out: TGI
Summary of the method: as §3

[21] = Half life in Sprague-Dawley rat at 1 mg/kg, iv and measured after 24 hrs by LC-MS/MS analysis; assay type: ADME, organism-based; conditions: in vivo
[22] = target: T1, Epidermal growth factor receptor; assay: Inhibition of wild type EGFR (unknown origin) expressed in baculovirus expression system by ELISA

T1 sequence (P00533 whole entry): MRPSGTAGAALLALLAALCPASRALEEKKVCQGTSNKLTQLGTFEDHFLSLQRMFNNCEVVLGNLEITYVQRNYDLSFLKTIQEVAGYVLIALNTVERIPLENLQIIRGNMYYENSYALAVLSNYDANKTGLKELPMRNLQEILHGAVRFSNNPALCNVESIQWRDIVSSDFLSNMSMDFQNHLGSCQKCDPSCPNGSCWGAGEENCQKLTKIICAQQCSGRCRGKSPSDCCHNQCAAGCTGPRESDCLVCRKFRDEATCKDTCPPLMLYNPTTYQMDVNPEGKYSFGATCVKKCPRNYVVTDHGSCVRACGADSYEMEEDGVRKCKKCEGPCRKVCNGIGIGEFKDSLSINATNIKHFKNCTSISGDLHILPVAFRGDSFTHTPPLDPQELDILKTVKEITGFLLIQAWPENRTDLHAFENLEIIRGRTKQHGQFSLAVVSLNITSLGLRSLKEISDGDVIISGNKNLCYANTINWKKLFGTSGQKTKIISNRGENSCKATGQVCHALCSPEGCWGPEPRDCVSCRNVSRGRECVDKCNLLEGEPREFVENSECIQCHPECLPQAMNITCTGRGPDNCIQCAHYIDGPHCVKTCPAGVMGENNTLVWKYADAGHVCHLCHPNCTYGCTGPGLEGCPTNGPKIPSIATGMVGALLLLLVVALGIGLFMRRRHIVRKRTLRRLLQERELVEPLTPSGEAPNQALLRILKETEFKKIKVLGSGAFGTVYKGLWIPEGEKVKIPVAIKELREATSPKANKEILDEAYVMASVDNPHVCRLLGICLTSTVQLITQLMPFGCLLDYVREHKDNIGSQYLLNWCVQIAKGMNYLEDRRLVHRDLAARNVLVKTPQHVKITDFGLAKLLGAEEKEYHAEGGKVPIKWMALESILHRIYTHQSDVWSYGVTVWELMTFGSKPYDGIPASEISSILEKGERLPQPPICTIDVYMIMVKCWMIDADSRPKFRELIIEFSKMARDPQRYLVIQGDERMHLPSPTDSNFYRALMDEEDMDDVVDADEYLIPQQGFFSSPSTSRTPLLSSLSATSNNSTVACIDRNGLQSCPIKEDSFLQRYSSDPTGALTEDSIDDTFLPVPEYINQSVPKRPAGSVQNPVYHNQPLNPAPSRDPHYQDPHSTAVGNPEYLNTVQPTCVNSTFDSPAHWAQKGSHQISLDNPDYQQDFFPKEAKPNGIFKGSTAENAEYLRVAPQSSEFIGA
Chain of Epidermal growth factor receptor (Homo sapiens), P00533 [L858R,T790M] (P00533 whole entry T790M/L858R, looked up): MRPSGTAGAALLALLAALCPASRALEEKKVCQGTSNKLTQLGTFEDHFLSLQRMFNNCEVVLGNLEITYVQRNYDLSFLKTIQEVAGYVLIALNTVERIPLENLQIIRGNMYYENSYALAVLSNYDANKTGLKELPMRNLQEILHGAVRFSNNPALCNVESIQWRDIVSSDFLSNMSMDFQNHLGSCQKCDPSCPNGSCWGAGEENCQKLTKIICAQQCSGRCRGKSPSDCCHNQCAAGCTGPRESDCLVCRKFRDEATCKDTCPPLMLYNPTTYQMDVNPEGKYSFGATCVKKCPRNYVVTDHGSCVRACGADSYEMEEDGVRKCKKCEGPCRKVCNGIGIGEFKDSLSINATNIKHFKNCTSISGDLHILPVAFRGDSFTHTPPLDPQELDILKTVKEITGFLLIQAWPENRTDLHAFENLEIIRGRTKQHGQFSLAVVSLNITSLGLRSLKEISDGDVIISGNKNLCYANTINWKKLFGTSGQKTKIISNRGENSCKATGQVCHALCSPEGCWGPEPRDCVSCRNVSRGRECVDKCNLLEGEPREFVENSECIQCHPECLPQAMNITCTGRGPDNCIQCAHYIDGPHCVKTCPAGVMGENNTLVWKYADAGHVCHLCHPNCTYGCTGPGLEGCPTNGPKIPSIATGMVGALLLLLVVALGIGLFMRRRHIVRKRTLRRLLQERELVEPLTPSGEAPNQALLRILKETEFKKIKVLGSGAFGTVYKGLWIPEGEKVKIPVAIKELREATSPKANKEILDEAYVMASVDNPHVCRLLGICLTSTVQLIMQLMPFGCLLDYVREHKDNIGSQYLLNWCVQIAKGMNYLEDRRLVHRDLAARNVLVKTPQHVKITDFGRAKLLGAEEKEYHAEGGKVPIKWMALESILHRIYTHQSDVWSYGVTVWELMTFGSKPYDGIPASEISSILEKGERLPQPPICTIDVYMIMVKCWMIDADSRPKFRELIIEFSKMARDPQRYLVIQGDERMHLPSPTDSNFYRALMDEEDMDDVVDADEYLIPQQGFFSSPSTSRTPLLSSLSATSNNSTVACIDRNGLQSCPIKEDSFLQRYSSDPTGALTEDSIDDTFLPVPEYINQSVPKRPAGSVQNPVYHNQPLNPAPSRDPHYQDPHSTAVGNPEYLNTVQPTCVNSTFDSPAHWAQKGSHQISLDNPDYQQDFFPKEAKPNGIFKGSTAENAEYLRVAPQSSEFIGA
Chain of MAP kinase-interacting serine/threonine-protein kinase 2 (Homo sapiens) (Q9HBH9 whole entry, looked up): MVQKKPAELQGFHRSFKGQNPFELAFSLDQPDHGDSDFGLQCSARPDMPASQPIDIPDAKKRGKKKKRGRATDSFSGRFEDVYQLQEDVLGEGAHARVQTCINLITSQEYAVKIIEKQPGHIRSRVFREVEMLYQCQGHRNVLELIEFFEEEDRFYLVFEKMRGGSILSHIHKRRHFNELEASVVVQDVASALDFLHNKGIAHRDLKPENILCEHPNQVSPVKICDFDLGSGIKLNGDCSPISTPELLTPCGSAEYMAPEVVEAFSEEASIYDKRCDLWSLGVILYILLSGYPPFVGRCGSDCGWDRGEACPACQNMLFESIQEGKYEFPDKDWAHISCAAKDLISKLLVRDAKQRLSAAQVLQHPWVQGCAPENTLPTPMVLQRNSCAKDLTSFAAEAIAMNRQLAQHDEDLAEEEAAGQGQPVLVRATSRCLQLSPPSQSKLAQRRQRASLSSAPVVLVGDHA
Chain of Receptor tyrosine-protein kinase erbB-4 (Homo sapiens) (Q15303 whole entry): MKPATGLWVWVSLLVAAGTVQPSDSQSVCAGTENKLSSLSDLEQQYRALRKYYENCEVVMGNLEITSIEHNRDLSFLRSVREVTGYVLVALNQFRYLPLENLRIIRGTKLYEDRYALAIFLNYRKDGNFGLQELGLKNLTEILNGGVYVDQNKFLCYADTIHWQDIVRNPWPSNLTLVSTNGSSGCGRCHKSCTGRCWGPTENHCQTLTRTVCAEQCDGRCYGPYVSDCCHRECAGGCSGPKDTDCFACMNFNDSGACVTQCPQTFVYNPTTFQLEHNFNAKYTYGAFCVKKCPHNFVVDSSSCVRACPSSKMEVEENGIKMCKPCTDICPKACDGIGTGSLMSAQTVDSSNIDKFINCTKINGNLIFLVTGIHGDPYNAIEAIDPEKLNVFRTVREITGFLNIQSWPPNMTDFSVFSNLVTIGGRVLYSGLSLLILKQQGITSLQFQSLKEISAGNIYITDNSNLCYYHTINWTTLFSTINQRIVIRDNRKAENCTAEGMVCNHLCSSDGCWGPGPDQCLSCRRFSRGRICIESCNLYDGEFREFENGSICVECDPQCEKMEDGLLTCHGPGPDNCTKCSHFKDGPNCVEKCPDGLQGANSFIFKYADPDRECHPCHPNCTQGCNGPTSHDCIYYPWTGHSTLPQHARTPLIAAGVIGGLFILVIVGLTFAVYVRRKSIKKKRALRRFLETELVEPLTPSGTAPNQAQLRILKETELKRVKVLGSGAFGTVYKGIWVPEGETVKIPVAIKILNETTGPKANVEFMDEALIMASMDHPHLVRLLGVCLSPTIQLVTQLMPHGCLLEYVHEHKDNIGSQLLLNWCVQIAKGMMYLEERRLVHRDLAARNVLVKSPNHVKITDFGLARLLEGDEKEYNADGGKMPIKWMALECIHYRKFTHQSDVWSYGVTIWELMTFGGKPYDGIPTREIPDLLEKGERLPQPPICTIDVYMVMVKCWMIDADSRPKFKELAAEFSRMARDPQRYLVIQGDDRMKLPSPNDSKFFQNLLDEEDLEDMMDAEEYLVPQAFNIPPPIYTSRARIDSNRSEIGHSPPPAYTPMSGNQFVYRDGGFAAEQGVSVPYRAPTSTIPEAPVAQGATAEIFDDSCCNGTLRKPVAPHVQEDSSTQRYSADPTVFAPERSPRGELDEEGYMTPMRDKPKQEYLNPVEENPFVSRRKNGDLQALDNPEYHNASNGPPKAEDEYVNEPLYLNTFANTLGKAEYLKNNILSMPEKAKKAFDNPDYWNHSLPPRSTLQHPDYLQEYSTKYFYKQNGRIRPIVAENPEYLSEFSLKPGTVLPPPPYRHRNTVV

**Q.** With C=CC(=O)Nc1cc(Nc2ncc(Br)c(Nc3ccc4ccn(C)c4c3)n2)c(OC)cc1N1CCN(C)CC1 as the compound, how does the residual activity [1] read?
**A.** < 10%

**Q.** And the clearance [2]?
**A.** 32.6 mL/min/kg

**Q.** What about the residual activity [3] of the same compound?
**A.** < 10%

**Q.** What about the inhibition [4] of the same compound?
**A.** Dose-Dependent Effect

**Q.** And the residual activity [5]?
**A.** > 35%

**Q.** And the IC50 [6]?
**A.** 4.1 nM

**Q.** And the residual activity [7]?
**A.** < 10%

**Q.** What about the AUC [8] of the same compound?
**A.** 52.3 ng·h/mL

**Q.** And the Activity (NCI-H1975 [9])?
**A.** Active

**Q.** And the residual activity [10]?
**A.** < 10%

**Q.** What about the inhibition [11] of the same compound?
**A.** inactive

**Q.** What about the inhibition [12] of the same compound?
**A.** Active

**Q.** And the residual activity [13]?
**A.** < 10%

**Q.** And the AUC [14]?
**A.** 515 ng·h/mL

**Q.** What about the Cmax [15] of the same compound?
**A.** 636 ng/mL

**Q.** What about the inhibition in vivo at 15 mg/kg (NCI-H1975 [16]) of the same compound?
**A.** 62%

**Q.** What about the Vd [17] of the same compound?
**A.** 6.56 L/kg

**Q.** What about the Activity [18] of the same compound?
**A.** Non-Toxic

**Q.** What about the Activity [19] of the same compound?
**A.** Non-Toxic

**Q.** And the inhibition in vivo at 30 mg/kg (NCI-H1975 [20])?
**A.** 86%

**Q.** What about the half-life [21] of the same compound?
**A.** 3.47 h

**Q.** What about the IC50 [22] of the same compound?
**A.** 280 nM
